Source: ChEMBL document CHEMBL1157888, “New 5-HT(1A) receptor ligands containing a N'-cyanoisonicotinamidine nucleus: synthesis and in vitro pharmacological evaluation” (Bioorg Med Chem Lett, 2010)

What was measured:
[1] = target: T1, 5-hydroxytryptamine receptor 1A (Rattus norvegicus, UniProt P19327); experiment: Displacement of [3H]-8-OH-DPAT from 5-HT1A receptor in Sprague-Dawley rat brain cortex after 30 mins liquid scintillation spectrometer; assay type: tissue-based, Cerebral cortex
T1 sequence (P19327 whole entry): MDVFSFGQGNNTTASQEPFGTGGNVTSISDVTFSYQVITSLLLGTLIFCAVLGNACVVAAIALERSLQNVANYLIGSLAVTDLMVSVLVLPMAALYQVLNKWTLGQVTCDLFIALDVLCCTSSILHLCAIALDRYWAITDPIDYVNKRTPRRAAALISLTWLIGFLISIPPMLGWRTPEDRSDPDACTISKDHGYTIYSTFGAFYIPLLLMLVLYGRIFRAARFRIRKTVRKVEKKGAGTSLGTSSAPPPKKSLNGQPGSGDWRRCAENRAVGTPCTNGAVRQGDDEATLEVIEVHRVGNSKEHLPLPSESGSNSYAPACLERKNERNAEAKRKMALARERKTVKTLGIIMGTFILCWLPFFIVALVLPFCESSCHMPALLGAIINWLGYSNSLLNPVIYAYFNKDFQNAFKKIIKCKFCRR
In short: (§1)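 Radioligand competition binding. Compounds were dissolved in ethanol or in 5% DMSO, and blank runs checked 5% DMSO for interference with binding. Six test-compound concentrations, each in triplicate, gave IC50 values by curve fitting. Ki was calculated by Cheng–Prusoff, Ki = IC50/(1 + S/KD), where S is the hot-ligand concentration and KD came from Scatchard analysis for each labeled ligand.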

[2] = target: 5-hydroxytryptamine receptor 2A (Rattus norvegicus, UniProt P14842); experiment: Displacement of [3H]ketanserin hydrochloride from 5-HT2A receptor in Sprague-Dawley rat brain cortex after 15 mins; in short: as §1
Sequence of 5-hydroxytryptamine receptor 2A (P14842 whole entry): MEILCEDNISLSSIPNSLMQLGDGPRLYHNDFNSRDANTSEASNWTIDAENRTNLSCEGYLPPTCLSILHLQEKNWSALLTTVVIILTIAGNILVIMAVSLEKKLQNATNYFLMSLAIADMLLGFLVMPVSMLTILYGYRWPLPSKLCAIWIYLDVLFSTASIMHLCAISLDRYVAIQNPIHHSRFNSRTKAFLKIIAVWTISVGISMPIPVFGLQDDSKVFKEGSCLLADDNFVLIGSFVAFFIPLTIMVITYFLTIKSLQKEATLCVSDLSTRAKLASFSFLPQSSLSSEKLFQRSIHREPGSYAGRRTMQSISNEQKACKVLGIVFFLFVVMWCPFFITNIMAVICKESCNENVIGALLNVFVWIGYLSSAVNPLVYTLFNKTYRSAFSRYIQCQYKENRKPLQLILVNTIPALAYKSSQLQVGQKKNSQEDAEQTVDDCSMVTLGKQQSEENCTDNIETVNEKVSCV

[3] = target: T2, 5-hydroxytryptamine receptor 2C (Rattus norvegicus, UniProt P08909); experiment: Displacement of [3H]mesulergine from 5-HT2C receptor in Sprague-Dawley rat brain cortex after 15 mins; in short: as §1
T2 sequence (P08909 whole entry): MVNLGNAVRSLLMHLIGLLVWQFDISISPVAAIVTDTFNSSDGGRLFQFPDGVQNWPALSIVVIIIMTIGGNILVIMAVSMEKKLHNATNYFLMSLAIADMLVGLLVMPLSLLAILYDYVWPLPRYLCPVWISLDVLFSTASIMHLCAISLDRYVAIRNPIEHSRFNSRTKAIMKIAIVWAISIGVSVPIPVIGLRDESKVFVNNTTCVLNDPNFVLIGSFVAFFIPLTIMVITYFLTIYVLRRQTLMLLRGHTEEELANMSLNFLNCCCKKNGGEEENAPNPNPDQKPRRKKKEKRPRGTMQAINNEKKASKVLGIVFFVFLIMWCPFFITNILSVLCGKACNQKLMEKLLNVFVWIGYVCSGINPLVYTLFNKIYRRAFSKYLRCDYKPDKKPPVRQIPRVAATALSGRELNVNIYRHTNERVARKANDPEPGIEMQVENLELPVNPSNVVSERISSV

[4] = target: D(1A) dopamine receptor (Rattus norvegicus, UniProt P18901); experiment: Displacement of [3H]SCH-23390 from dopamine D1 receptor in rat striatum after 15 mins by liquid scintillation counting; in short: as §1
Sequence of D(1A) dopamine receptor (P18901 whole entry): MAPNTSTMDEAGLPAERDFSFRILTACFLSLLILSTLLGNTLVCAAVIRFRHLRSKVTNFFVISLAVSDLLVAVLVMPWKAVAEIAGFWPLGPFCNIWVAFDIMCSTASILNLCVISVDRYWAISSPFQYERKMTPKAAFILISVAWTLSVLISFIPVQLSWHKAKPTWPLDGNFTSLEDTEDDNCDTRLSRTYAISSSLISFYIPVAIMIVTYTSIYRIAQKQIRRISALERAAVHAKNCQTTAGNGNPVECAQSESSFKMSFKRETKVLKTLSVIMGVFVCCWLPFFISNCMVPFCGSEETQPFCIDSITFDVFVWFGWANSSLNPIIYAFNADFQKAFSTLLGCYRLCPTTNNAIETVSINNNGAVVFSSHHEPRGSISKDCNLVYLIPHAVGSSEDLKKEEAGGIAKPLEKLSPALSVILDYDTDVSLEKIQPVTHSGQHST

[5] = target: D(2) dopamine receptor (Rattus norvegicus, UniProt P61169); experiment: Displacement of [3H]spiperone from dopamine D2 receptor in rat striatum after 15 mins by liquid scintillation counting; in short: as §1
Sequence of D(2) dopamine receptor (P61169 whole entry): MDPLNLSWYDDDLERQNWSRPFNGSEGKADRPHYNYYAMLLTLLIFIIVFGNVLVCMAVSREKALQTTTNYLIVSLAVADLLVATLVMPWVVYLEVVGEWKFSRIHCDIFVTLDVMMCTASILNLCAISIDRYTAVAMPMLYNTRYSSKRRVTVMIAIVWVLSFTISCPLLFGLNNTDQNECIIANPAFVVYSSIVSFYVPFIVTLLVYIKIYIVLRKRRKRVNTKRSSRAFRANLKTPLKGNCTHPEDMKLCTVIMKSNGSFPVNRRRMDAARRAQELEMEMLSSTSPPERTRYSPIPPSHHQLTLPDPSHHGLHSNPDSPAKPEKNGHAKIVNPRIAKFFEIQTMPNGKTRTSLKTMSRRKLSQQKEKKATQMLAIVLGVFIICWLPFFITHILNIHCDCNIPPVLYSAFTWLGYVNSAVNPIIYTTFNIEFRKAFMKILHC

[6] = target: T3, Adrenergic receptor alpha-1 (Rattus norvegicus, UniProt P15823+P23944+P43140); experiment: Displacement of [3H]prazosin from alpha1 adrenergic receptor in rat striatum after 30 mins by liquid scintillation counting; settings: in the assay text read “rat brain cortex” for “rat striatum”; in short: as §1
T3 sequence (P15823 whole entry): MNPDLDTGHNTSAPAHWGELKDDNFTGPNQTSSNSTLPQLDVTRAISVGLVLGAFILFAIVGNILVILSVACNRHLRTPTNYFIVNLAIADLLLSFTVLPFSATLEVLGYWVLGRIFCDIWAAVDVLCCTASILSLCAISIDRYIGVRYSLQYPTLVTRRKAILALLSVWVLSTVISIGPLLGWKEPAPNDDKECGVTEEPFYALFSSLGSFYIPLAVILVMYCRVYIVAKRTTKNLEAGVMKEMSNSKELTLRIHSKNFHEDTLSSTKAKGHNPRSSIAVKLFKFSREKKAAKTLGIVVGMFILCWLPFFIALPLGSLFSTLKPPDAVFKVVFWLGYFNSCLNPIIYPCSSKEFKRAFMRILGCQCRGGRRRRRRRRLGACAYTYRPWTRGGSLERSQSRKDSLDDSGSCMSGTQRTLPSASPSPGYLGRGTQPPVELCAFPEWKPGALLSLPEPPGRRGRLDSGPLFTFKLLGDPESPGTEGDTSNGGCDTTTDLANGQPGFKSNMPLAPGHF
T3 sequence (P23944 whole entry): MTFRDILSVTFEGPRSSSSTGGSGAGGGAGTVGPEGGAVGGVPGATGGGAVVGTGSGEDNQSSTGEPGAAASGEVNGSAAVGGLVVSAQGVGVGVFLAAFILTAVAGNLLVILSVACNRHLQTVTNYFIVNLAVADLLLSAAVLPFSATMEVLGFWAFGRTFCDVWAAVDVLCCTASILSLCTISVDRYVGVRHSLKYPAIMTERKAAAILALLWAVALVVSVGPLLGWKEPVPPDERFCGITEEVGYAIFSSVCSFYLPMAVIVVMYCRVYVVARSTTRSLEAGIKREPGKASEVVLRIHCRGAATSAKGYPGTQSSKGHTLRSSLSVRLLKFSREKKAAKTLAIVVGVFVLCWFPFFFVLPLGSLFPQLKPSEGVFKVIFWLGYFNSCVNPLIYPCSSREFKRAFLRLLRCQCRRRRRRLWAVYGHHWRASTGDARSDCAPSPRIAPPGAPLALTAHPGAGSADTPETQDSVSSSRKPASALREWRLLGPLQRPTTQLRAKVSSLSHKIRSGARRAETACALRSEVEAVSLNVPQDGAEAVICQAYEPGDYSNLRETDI
T3 sequence (P43140 whole entry): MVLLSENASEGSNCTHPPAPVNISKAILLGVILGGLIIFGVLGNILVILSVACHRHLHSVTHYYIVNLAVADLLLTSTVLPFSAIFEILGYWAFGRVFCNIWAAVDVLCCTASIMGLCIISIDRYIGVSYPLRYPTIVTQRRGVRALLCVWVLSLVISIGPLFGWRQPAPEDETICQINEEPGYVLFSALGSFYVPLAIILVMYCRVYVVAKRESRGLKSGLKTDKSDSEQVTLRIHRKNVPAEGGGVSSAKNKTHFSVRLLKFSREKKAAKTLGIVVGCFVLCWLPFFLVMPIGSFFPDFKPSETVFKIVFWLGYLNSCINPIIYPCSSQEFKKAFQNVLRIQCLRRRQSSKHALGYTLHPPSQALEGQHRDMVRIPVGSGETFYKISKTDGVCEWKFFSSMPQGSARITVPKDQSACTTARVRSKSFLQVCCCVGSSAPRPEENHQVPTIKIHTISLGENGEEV

[7] = target: T4, Adrenergic receptor alpha-2 (Rattus norvegicus, UniProt P22086+P19328+P22909); experiment: Displacement of [3H]yohimbine from alpha 2 adrenergic receptor in rat brain cortex after 30 mins by liquid scintillation counting; assay type: tissue-based; in short: as §1
T4 sequence (P22086 whole entry): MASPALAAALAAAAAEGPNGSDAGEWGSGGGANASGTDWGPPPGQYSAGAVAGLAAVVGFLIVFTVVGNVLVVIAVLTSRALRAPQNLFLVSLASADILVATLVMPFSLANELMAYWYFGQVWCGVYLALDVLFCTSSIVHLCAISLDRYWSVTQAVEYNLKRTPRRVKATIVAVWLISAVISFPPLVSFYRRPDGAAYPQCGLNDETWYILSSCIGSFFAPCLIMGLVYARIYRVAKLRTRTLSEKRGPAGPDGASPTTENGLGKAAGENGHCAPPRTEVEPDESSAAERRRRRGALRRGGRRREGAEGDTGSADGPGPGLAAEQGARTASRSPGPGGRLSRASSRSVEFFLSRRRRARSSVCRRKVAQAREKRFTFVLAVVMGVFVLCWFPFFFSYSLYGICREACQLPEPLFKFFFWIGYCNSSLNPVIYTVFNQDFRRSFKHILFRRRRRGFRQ
T4 sequence (P19328 whole entry): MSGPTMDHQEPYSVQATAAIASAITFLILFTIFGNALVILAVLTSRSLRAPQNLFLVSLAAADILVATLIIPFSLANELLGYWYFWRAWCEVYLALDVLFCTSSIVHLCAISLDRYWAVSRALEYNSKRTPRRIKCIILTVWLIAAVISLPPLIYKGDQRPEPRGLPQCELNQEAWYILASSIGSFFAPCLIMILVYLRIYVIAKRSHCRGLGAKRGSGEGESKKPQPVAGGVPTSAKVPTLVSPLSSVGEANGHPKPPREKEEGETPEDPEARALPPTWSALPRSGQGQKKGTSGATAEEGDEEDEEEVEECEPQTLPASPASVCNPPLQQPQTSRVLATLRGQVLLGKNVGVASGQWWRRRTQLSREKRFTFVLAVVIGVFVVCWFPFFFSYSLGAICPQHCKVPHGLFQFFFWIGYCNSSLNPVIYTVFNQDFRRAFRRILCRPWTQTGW
T4 sequence (P22909 whole entry): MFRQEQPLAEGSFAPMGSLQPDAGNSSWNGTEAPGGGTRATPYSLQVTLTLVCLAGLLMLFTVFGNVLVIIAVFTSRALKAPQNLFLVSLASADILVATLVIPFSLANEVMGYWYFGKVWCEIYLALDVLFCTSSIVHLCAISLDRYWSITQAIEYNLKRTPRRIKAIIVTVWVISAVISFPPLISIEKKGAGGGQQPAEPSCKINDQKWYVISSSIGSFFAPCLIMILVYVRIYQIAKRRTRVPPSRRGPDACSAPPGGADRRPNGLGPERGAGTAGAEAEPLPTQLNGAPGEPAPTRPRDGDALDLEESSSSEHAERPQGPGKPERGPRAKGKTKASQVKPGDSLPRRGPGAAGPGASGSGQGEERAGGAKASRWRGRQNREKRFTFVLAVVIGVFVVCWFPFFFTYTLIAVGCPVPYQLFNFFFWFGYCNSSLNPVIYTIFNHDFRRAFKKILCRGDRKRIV

Row | Structure (SMILES) | Ki [1] | Ki [2] | Ki [3] | Ki ([2]; read-out: Ki) [nM] | Ki ([1]; read-out: Ki) [nM] | Ki [4] [nM] | Ki [5] [nM] | Ki [6] [nM] | Ki [7] [nM] | Ki ([3]; read-out: Ki) [nM]
1 | COCCN1CCN(CCCN/C(=N\C#N)c2ccncc2)CC1 | Not Active | – | Not Active | > 10000 | – | – | – | – | – | –
2 | CCOCCN1CCN(CCCN/C(=N\C#N)c2ccncc2)CC1 | – | Not Active | Not Active | – | > 10000 | – | – | – | – | –
3 | N#C/N=C(\NCCCN1CCN(c2cccc(Cl)c2)CC1)c1ccncc1 | – | – | Not Active | > 10000 | 6.17 | 1630 | > 10000 | 912 | > 10000 | –
4 | COc1ccc(N2CCN(CCCN/C(=N\C#N)c3ccncc3)CC2)cc1 | – | – | Not Active | > 10000 | > 10000 | – | – | – | – | –
5 | N#C/N=C(\NCCCN1CCN(Cc2ccc3c(c2)OCO3)CC1)c1ccncc1 | – | – | Not Active | > 10000 | > 10000 | – | – | – | – | –
6 | N#C/N=C(\NCCCN1CCN(C(=O)c2ccco2)CC1)c1ccncc1 | – | – | Not Active | > 10000 | > 10000 | – | – | – | – | –

Continued, values first:

Row | Ki [1] | Ki [2] | Ki [3] | Ki ([2]; read-out: Ki) [nM] | Ki ([1]; read-out: Ki) [nM] | Ki [4] [nM] | Ki [5] [nM] | Ki [6] [nM] | Ki [7] [nM] | Ki ([3]; read-out: Ki) [nM] | Structure (SMILES)
7 | Not Active | Not Active | Not Active | – | – | – | – | – | – | – | C=CCN1CCN(CCCN/C(=N\C#N)c2ccncc2)CC1
8 | – | – | Not Active | 32.1 | 141 | – | – | – | – | – | N#C/N=C(\NCCCN1CCN(c2cccc(C(F)(F)F)c2)CC1)c1ccncc1
9 | – | Not Active | Not Active | – | 172 | – | – | – | – | – | N#C/N=C(\NCCCN1CCN(c2ncccn2)CC1)c1ccncc1
10 | – | Not Active | Not Active | – | 0.038 | > 10000 | > 10000 | > 10000 | > 10000 | – | N#C/N=C(\NCCCN1CCN(c2ccccn2)CC1)c1ccncc1
11 | – | – | – | 1900 | 21.3 | > 10000 | > 10000 | 190 | 516 | 11.5 | CCOc1ccccc1N1CCN(CCCN/C(=N\C#N)c2ccncc2)CC1
12 | Not Active | – | Not Active | > 10000 | – | – | – | – | – | – | N#C/N=C(\NCCCN1CCN(c2ccccc2C#N)CC1)c1ccncc1
13 | – | – | Not Active | > 10000 | 101 | – | – | – | – | – | Cc1cccc(N2CCN(CCCN/C(=N\C#N)c3ccncc3)CC2)c1C
14 | – | – | Not Active | > 10000 | 166 | – | – | – | – | – | N#C/N=C(\NCCCN1CCN(c2ccccc2Cl)CC1)c1ccncc1
15 | – | – | Not Active | > 10000 | 1.47 | > 10000 | > 10000 | > 10000 | 2570 | – | COc1ccccc1N1CCN(CCCN/C(=N\C#N)c2ccncc2)CC1
